Assay results pooled from the literature.
Protocols differ between the studies behind these lines.
Effect on: cell growth or viability

Compound | cell line | method | time | IC50
CCOC(=O)c1[nH]c(Br)c(-c2ccc(SC)cc2)c1Br | MDA-MB-435 | SRB |  | 626 nM
O=c1[nH]c(=O)n([C@H]2C[C@H](O)[C@@H](CO)O2)cc1F | FM3A/0 | MTT | 72 h | 3.2 nM
O=C(Nc1ccc(Cl)cc1)c1ccc([N+](=O)[O-])o1 | NCI-H2030 | resazurin | 96 h | 1120 nM
CC1=C(O)C(=O)C=C2C1=CC=C1[C@@]2(C)CC[C@@]2(C)[C@@H]3C[C@](C)(C(=O)OCCCCO)CC[C@]3(C)CC[C@]12C | MGC-803 | MTT | 48 h | 270 nM
COc1cccc2c1C(=O)c1c(O)c3c(c(O)c1C2=O)C[C@@](O)(C(=O)CO)C[C@@H]3O[C@H]1C[C@H](N)[C@H](O)[C@H](C)O1 | ECa-109 | MTT | 48 h | 170 nM
CC1=C(O)C(=O)C=C2C1=CC=C1[C@@]2(C)CC[C@@]2(C)[C@@H]3C[C@](C)(C(=O)OCCO)CC[C@]3(C)CC[C@]12C | MGC-803 | MTT | 48 h | 370 nM
N[C@@H](CC(=O)N1CCN(C(c2ccc(F)cc2)c2ccc(F)cc2)CC1)C(=O)N1Cc2ccccc2C1 | Kasumi 1 | ATP luminescence | 48 h | 40800 nM
CC1=C(O)C(=O)C=C2C1=CC=C1[C@@]2(C)CC[C@@]2(C)[C@@H]3C[C@](C)(C(=O)OCCCN4C(=O)C5C=CC=CC5C4=O)CC[C@]3(C)CC[C@]12C (stereo partly drawn) | MGC-803 | MTT | 48 h | 390 nM
CC[C@@H](C)[C@H](N)C(=O)N1Cc2ccccc2C1 | Kasumi 1 | ATP luminescence | 48 h | > 60000 nM
CC1=C(O)C(=O)C=C2C1=CC=C1[C@@]2(C)CC[C@@]2(C)[C@@H]3C[C@](C)(C(=O)OCCCCCCCCO)CC[C@]3(C)CC[C@]12C | MGC-803 | MTT | 48 h | 380 nM
C[C@@H]1CCO[C@H]2Cn3cc(C(=O)NCc4ccc(F)cc4F)c(=O)c(O)c3C(=O)N12 | COS-7 | ATP luminescence |  | 360000 nM
Cc1cccc(Nc2ccccc2C(=O)O)c1C | mouse Peritoneal macrophage | crystal violet | 72 h | > 200000 nM
CC(C)n1c(/C=C/C(O)CC(O)CC(=O)O)c(-c2ccc(F)cc2)c2ccccc21 (stereo not drawn) | SW480 | SRB | 72 h | 4.24 µg/mL
Nc1ccn([C@@H]2O[C@H](CO)[C@@H](O)C2(F)F)c(=O)n1 | 143B | resazurin | 72 h | 8.9 nM
CC1=C(O)C(=O)C=C2C1=CC=C1[C@@]2(C)CC[C@@]2(C)[C@@H]3C[C@](C)(C(=O)OCCCn4ccc5ccccc54)CC[C@]3(C)CC[C@]12C | MGC-803 | MTT | 48 h | 1090 nM
C#C[C@@]1(O)[C@@H](COP(=O)(O)OC[C@H]2O[C@@H](n3cc(F)c(=O)[nH]c3=O)C[C@@H]2O)O[C@@H](n2ccc(N)nc2=O)[C@@H]1O | FM3A/0 | MTT | 72 h | 2.2 nM
COCCCOC(=O)[C@]1(C)CC[C@]2(C)CC[C@]3(C)C4=CC=C5C(=CC(=O)C(O)=C5C)[C@]4(C)CC[C@@]3(C)[C@@H]2C1 | MGC-803 | MTT | 48 h | 400 nM
Cc1cnc(-c2ccc(-c3ccc(NC(=O)Nc4c(F)cc(F)cc4F)cc3F)c3c2C(=O)NC3)[nH]1 | Kasumi 1 |  |  | 22 nM
OCc1ccc2c(c1C#Cc1ccc(O)cc1)C(c1ccc(O)cc1)(c1ccc(O)cc1)c1cc(O)ccc1-2 | MGC-803 | MTT | 48 h | > 50000 nM
Cc1nnc(C(=O)NC(C)(C)c2nc(C(=O)NCc3ccc(F)cc3)c(O)c(=O)n2C)o1 | COS-7 | ATP luminescence |  | 36400 nM
COc1cc(Nc2nccc(-c3cnn4nc(OC)ccc34)n2)cc(C(F)(F)F)c1 | NCI-N87 | ATP luminescence |  | 640 nM
